# A selection: hits, their analogues and other compounds. The true share with any hit is near 4%.
# Measles CPE: protection of cells from measles virus; protection (pct of control), % at 4 µM; AID 841; Measles virus-infected cells, CPE protection, absorbance; 1.5% of 140,000 active; in the data active = protection mostly above about 24%, no sharp cut-off; inactive = mostly below about 26%
# Mdm2 ligase inh: blocks human Mdm2 ubiquitin ligase activity; Q00987; cell-based MDM2 ubiquitination luciferase reporter, 2 h; 0 = plate control, 100 = twice control, blank-subtracted; signal enhancement, % at 5 µM; 0.11% of 210,000 active;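 active = signal enhancement of 30% or more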;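 note: luminescence tracks abundance of the self-degrading MDM2-luciferase fusion protein; higher signal means inhibition of MDM2 E3 ligase activity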
# Target sequence (Q00987 whole entry, looked up, the tested form may be a part): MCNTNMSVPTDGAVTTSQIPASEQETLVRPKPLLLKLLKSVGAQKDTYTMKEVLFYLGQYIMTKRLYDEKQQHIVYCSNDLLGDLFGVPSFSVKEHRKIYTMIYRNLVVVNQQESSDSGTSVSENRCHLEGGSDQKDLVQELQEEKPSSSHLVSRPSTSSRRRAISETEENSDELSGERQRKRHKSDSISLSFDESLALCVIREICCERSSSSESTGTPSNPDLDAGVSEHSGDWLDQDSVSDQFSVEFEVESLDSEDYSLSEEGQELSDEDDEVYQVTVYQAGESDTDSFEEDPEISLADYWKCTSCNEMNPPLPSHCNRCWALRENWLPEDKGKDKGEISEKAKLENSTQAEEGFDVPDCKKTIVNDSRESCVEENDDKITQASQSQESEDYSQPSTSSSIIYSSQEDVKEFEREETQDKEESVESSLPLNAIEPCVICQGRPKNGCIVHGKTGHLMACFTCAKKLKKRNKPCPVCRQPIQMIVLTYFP
#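 Timing – 2 h compound exposure at 37 °C · Assay system – mammalian cells stably expressing self-ubiquitinating, self-degrading MDM2 E3–luciferase fusion · Amount – 2000 cells seeded into each well · Measure – % luminescence enhancement versus blank-corrected plate control mean · Measured by – SteadyLite luminescence, 15 min reagent step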
# Yeast growth inh: chemicals that inhibit yeast BB579 growth in restrictive medium (lifespan-shortening candidates) | S. cerevisiae BB579 growth, OD615, 48 h | inhibition, % at 10 µM | 0.51% of 140,000 active | AID 804;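 active = inhibition above a set limit, 3 SD over the mean compound inhibition, cut at about 44% in these data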
#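 System: Saccharomyces cerevisiae DeaD strain BB579, replicative lifespan model yeast. Buffer or medium: restrictive glucose-based CSMM-D medium. Doses: one dose, 10 µM compound with 0.25% DMSO. Timing: 4 h preincubation and 48 h exposure at 30 °C. Detection: turbidity as optical density at 615 nm. Benchmarks: amphotericin B 10 µg/mL, positive.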
# Yeast lifespan up: yeast lifespan extension; S. cerevisiae growth with nicotinamide, OD615; deaD strain in restrictive glucose medium; inhibition of the nicotinamide effect, % at 10 µM; 0.68% of 130,000 active; AID 775;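 active = inhibition above a set limit, placed 3 SD over the median of all compounds, cut at about 26% in these data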
#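 Assay system: DeaD-strain S. cerevisiae. Medium: CSMM-D glucose medium, restrictive. Reagent: nicotinamide, 1.5 mM, co-present with compound. Compound: 10 µM single point, 0.25% DMSO. Schedule: culture preincubation 4 h, compound exposure 48 h, both 30 °C. Detection: absorbance at 615 nm.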
# RAM inhibit: yeast RAM network inhibition | S. cerevisiae dse1pr::URA3 reporter, 5-FOA growth OD615, 2 d; analog-sensitive cbk1-as2 kinase mutant strain | inhibition, % at 50 µM | 1.8% of 190,000 active;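 active = inhibition above a set limit, 3 SD over mean compound inhibition, cut at about 8.4% in these data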;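 note: inhibition rescues growth on 5-FOA so higher OD means more RAM inhibition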
# INS promoter inh: TRM-6 insulin promoter activity inhibition. TRM-6 cells (human fetal islet line), insulin promoter-eGFP reporter, imaging; reporter expression induced with tamoxifen. inhibition, % at 2 µM. 0.9% of 130,000 active. AID 1273;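 active = inhibition above the mean plus 3 SD, with well images judged a real hit on visual review, cut at about 60% in these data, passing the limit was not always enough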
# Numbers stand for hits; – = inactive; · = not tested or not shown.
SMILES,Measles CPE,Mdm2 ligase inh,Yeast growth inh,Yeast lifespan up,RAM inhibit,INS promoter inh
O=C(Cc1cccs1)Nc1cccc(-c2ccc3nncn3n2)c1,·,–,·,·,8.5,–
O=C1N=C(N2CCOCC2)S/C1=C/c1cc2c(cc1[N+](=O)[O-])OCO2,·,–,·,·,·,·
Cc1cccc(/N=C/c2c(O)cc(C)oc2=O)n1,–,–,–,–,–,·
COc1cccc(/C=C2\SC(=S)N(CC3CCCO3)C2=O)c1 (stereo not given),–,–,–,–,8.6,–
CC(C)C(NC(=O)C12CC3CC(CC(C3)C1)C2)C(=O)N/N=C/C1=C(N2CCOCC2)C(=C\c2cccc([N+](=O)[O-])c2)/CC1 (stereo not given),–,–,–,–,9.6,–
O=C(N/N=C/c1ccc([N+](=O)[O-])o1)c1cn(-c2ccccc2)nc1-c1ccccc1,–,·,–,–,–,–
FC(F)Sc1ccc(NC(=S)NCc2ccccc2)cc1,·,–,·,·,–,·
O=C(NCc1ccc2c(c1)OCO2)c1cc2ccccc2o1,–,–,–,–,–,–
C/C(=N/O)c1ccccn1,·,–,·,·,–,·
O=C(Nc1nccs1)c1cc(-c2ccco2)nc2ccccc12,–,–,–,–,–,–
O=C(/C=C\c1ccccc1OC(=O)c1ccccc1F)c1cc2ccccc2o1,–,–,–,–,–,·
COc1ccc(-c2cn3c4c(sc3n2)CCCC4)cc1,–,–,–,–,–,–
CCN(CC(=O)NC(C)(C)C)C(=O)CCl,–,–,–,–,–,–
CCN(CC(=O)Nc1cccc(OC)c1)CC(=O)Nc1ccc(C)cc1Cl,·,–,·,·,–,–
Nc1nc(-c2ccco2)nn1S(=O)(=O)c1ccccc1,·,–,·,·,–,–
Cc1nc(-c2ccncc2)sc1C(=O)Nc1ccc(Cl)cc1,·,–,·,·,–,·
CCOC(=O)CNc1ncc(C(F)(F)F)cc1Cl,·,–,·,·,–,–
CC(C)(Oc1ccc(Cl)cc1)C(=O)NC1=NN(c2ccccc2)C(=O)C1,–,–,96,–,–,·
Cc1cc(C)nc(NC(=NCCc2c[nH]c3ccccc23)NC(=O)c2ccco2)n1,–,–,–,–,9.8,–
O=C(CCSc1nnc2scc(-c3ccccc3)n12)NCc1ccc2c(c1)OCO2,–,–,–,–,10.1,–
CCCc1c2ccccc2nc2ccccc12,–,–,–,–,–,85
c1ccc(NCc2nc3ccccc3n2CCOc2ccccc2)cc1,–,–,–,40.8,–,–
CCCn1nc(-c2ccccc2)c2nc3ccccc3nc21,–,–,–,–,9.6,·
N#C/C(=C\Nc1ccc(Cl)cc1)S(=O)(=O)c1ccccn1,·,–,·,·,·,·
COc1cccc(-c2ccc(-c3noc(-c4ccccc4F)n3)c(OC)n2)c1,–,–,–,–,11.0,–
SMILES,Measles CPE,Mdm2 ligase inh,Yeast growth inh,Yeast lifespan up,RAM inhibit,INS promoter inh
CCC(NC(=O)NCc1ccccc1)(C(F)(F)F)C(F)(F)F,–,–,–,–,–,71
O=S(=O)(c1ccc(-c2cn3ccccc3n2)cc1)N1CCOCC1,63,–,–,–,–,–
O=C(Nc1nccs1)c1cc(-c2ccccc2)nc2ccccc12,39.9,–,–,–,–,–
CCOC(=O)CN1C(=O)N[C@@H](c2ccccc2)C(C(C)=O)=C1C,–,·,–,–,–,60
O=C(Cn1nc(-c2ccccc2)ccc1=O)NCC1COCCO1 (stereo not given),–,–,–,–,–,100
CCc1cc2cc3c(cc2nc1SCC(=O)Nc1cc(OC)c(OC)cc1C(=O)O)OCO3,·,–,·,·,9.5,–
CC(C)Cc1nnc(NC(=O)c2cc(-c3ccncc3)nc3ccccc23)s1,·,–,·,·,·,·
COc1ccc(Cl)cc1C(=O)N(Cc1nc(-c2cccc(C)c2)no1)C(C)C,–,–,–,–,–,·
